Reference: ChEMBL document CHEMBL4330056, “Synthesis and Cytotoxic and Antiviral Profiling of Pyrrolo- and Furo-Fused 7-Deazapurine Ribonucleosides” (J Med Chem, 2018)
The source made the active and inactive calls. The rule behind the calls is not given here.

What was measured:
BJ = test: Antiproliferative activity against human BJ cells after 3 days by MTS assay; details: 72 h
MRC5 = test: Antiproliferative activity against human MRC5 cells after 3 days by MTS assay; details: MRC5, 72 h
A549 = test: Antiproliferative activity against human A549 cells after 3 days by MTS assay; format: functional, cell-based; details: A549, 72 h
[1] = Antiproliferative activity against human CEM-DNR-bulk cells after 3 days by MTS assay; details: 72 h
HCT-116 [2] = test: Antiproliferative activity against human HCT116 cells after 3 days by MTS assay; format: functional, cell-based; details: HCT-116, 72 h
HCT-116 [3] = test: Antiproliferative activity against p53 gene knocked out human HCT116 cells after 3 days by MTS assay; format: functional, cell-based; details: HCT-116, 72 h
[4] = Antiproliferative activity against human K562-TAX cells after 3 days by MTS assay; format: functional, cell-based; details: 72 h
U2OS = test: Antiproliferative activity against human U2OS cells after 3 days by MTS assay; format: functional, cell-based; details: 72 h
HeLa S3 = test: Antiproliferative activity against human HeLaS3 cells after 72 hrs by XTT assay; format: functional, cell-based; details: HeLa S3, 72 h
CCRF-CEM [5] = test: Induction of cell cycle arrest in human CCRF-CEM cells assessed as accumulation at subG1 phase at IC50 concentration after 24 hrs by propidium iodide-staining based flow cytometry (reference value: 3.45%); format: functional
CCRF-CEM [6] = test: Induction of cell cycle arrest in human CCRF-CEM cells assessed as accumulation at subG1 phase at 5 times IC50 concentration after 24 hrs by propidium iodide-staining based flow cytometry (reference value: 3.45%); format: functional
CCRF-CEM [7] = test: Induction of cell cycle arrest in human CCRF-CEM cells assessed as accumulation at G0/G1 phase at IC50 concentration after 24 hrs by propidium iodide-staining based flow cytometry (reference value: 39.70%); format: functional
CCRF-CEM [8] = test: Induction of cell cycle arrest in human CCRF-CEM cells assessed as accumulation at G0/G1 phase at 5 times IC50 concentration after 24 hrs by propidium iodide-staining based flow cytometry (reference value: 39.70%); format: functional
CCRF-CEM [9] = test: Induction of cell cycle arrest in human CCRF-CEM cells assessed as accumulation at S phase at IC50 concentration after 24 hrs by propidium iodide-staining based flow cytometry (reference value: 41.08%); format: functional
CCRF-CEM [10] = test: Induction of cell cycle arrest in human CCRF-CEM cells assessed as accumulation at S phase at 5 times IC50 concentration after 24 hrs by propidium iodide-staining based flow cytometry (reference value: 41.08%); format: functional
CCRF-CEM [11] = test: Induction of cell cycle arrest in human CCRF-CEM cells assessed as accumulation at G2/M phase at IC50 concentration after 24 hrs by propidium iodide-staining based flow cytometry (reference value: 19.22%); format: functional
CCRF-CEM [12] = test: Induction of cell cycle arrest in human CCRF-CEM cells assessed as accumulation at G2/M phase at 5 times IC50 concentration after 24 hrs by propidium iodide-staining based flow cytometry (reference value: 19.22%); format: functional
CCRF-CEM [13] = test: Inhibition of mitosis in human CCRF-CEM cells assessed Ser10 H3 phosphorylation positive cells at IC50 concentration after 24 hrs by flow cytometry relative to total cell population (reference value: 1.36%); format: functional; design: scale not given: the % may be the effect or the level left
CCRF-CEM [14] = test: Inhibition of mitosis in human CCRF-CEM cells assessed Ser10 H3 phosphorylation positive cells at 5 times IC50 concentration after 24 hrs by flow cytometry relative to total cell population (reference value: 1.36%); format: functional; design: scale not given: the % may be the effect or the level left
CCRF-CEM [15] = test: Inhibition of DNA synthesis in human CCRF-CEM cells assessed as DNA synthesis level at IC50 concentration after 24 hrs by BrdU incorporation assay (reference value: 43.39%); format: functional; design: scale not given: the % may be the effect or the level left
CCRF-CEM [16] = test: Inhibition of DNA synthesis in human CCRF-CEM cells assessed as DNA synthesis level at 5 times IC50 concentration after 24 hrs by BrdU incorporation assay (reference value: 43.39%); format: functional; design: scale not given: the % may be the effect or the level left
CCRF-CEM [17] = test: Inhibition of RNA synthesis in human CCRF-CEM cells assessed as RNA synthesis level at IC50 concentration after 24 hrs by BrU incorporation assay (reference value: 49.89%); format: functional; design: scale not given: the % may be the effect or the level left
CCRF-CEM [18] = test: Inhibition of RNA synthesis in human CCRF-CEM cells assessed as RNA synthesis level at 5 times IC50 concentration after 24 hrs by BrU incorporation assay (reference value: 49.89%); format: functional; design: scale not given: the % may be the effect or the level left
Hepatitis C virus [19] = test: Antiviral activity against Hepatitis C virus genotype 1b infected in human Huh-luc replicon cells after 3 days by luciferase assay; format: functional, organism-based, Hepacivirus hominis; details: subtype 1b, 72 h
[20] = Cytotoxicity against human Hep2 cells assessed as reduction in cell viability after 3 days by CellTiter-Glo assay; format: cell-based; details: HEp-2 cells
Hepatitis C virus [21] = test: Antiviral activity against Hepatitis C virus genotype 2a infected in human Huh-luc replicon cells after 3 days by luciferase assay; format: functional, organism-based, Hepacivirus hominis; details: subtype 2a, 72 h
CCRF-CEM [22] = test: Antiproliferative activity against human CCRF-CEM cells after 3 days by MTS assay; format: functional, cell-based; details: 72 h
K562 = test: Antiproliferative activity against human K562 cells after 3 days by MTS assay; format: functional, cell-based; details: K562, 72 h
HL-60 = test: Antiproliferative activity against human HL60 cells after 72 hrs by XTT assay; format: functional, cell-based; details: HL-60, 72 h
HepG2 = test: Antiproliferative activity against human HepG2 cells after 72 hrs by XTT assay; format: functional, cell-based; details: HepG2, 72 h
Adenosine kinase [23] = target: T1, Adenosine kinase (Homo sapiens, UniProt P55263); test: Substrate activity at recombinant human ADK assessed as compound phosphorylation at 50 uM after 20 mins in presence of [3H]-adenosine by UPLC; format: ADME
Adenosine kinase [24] = target: T1, Adenosine kinase; test: Inhibition of recombinant human ADK using [3H]-adenosine as substrate after 20 mins by TLC scanner-based analysis relative to control
Summary of the method: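 ADK inhibition: 50 μM adenosine substrate with 10 μM test compound and 97 ng enzyme, 20 min at 37 °C.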

Influenza A virus = test: Antiviral activity against Influenza A virus (A/Mexico/4108/2009(H1N1)) infected in MDCK cells assessed as inhibited virus-induced cytopathic effect incubated for 2 days by XTT assay; format: functional, organism-based
Human orthopneumovirus = test: Antiviral activity against Human respiratory syncytial virus A2 infected in Hep2 cells assessed as reduction in virus-induced cytopathic effect incubated for 4 days by CellTiter-Glo viability reagent based assay; format: functional, organism-based
Coxsackievirus B3 = test: Antiviral activity against Human coxsackie B3 Nancy infected in human HeLa cells assessed as inhibited virus-induced cytopathic effect incubated for 2 days by XTT assay; format: functional, organism-based
Human alphaherpesvirus 1 = test: Antiviral activity against human herpesvirus 1 HF infected in African green monkey Vero cells assessed as inhibited virus-induced cytopathic effect incubated for 3 days by XTT assay; format: functional, organism-based
dengue virus type 2 = test: Antiviral activity against Dengue virus 2 Thailand/16681/84 infected in African green monkey Vero cells assessed as inhibition of virus replication incubated for 3 days by fluorescence microscopy; format: functional, organism-based

T1 sequence (P55263 whole entry): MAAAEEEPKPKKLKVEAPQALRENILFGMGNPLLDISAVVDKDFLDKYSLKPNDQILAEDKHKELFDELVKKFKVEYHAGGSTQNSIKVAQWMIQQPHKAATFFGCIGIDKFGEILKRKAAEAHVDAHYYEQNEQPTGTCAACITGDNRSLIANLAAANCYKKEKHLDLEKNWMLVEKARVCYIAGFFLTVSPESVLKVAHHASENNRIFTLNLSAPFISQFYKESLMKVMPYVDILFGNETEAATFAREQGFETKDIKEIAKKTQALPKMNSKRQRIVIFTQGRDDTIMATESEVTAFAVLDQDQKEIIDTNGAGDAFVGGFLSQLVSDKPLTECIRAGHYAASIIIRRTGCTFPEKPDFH

Row | Structure (SMILES) | IC50 (BJ) | IC50 (MRC5) | IC50 (A549) | IC50 [1] | IC50 (HCT-116 [2]) | IC50 (HCT-116 [3]) | IC50 [4] | IC50 (U2OS) | IC50 (HeLa S3) | Activity (CCRF-CEM [5]) | Activity (CCRF-CEM [6]) | Activity (CCRF-CEM [7]) | Activity (CCRF-CEM [8]) | Activity (CCRF-CEM [9]) | Activity (CCRF-CEM [10]) | Activity (CCRF-CEM [11]) | Activity (CCRF-CEM [12]) | Activity (CCRF-CEM [13]) | Activity (CCRF-CEM [14]) | Activity (CCRF-CEM [15]) | further results
1 | Nc1ncnc2c1c(-c1cccs1)cn2[C@@H]1O[C@H](CO)[C@@H](O)[C@H]1O | > 50000 nM | > 50000 nM | 13100 nM | 60 nM | 20 nM | 20 nM | 40 nM | 510 nM | 20 nM | 29.83% | 58.53% | 20.49% | 32.31% | 62.28% | 38.71% | 17.23% | 28.98% | 2.09% | 0.94% | 3.59% | Activity (CCRF-CEM [16]): 10.76%; Activity (CCRF-CEM [17]): 0.91%; Activity (CCRF-CEM [18]): 57.09%
2 | COc1ncnc2c1c1occc1n2[C@@H]1O[C@H](CO)[C@@H](O)[C@H]1O | 1090 nM | 13400 nM | 1930 nM | 3120 nM | 280 nM | 300 nM | 300 nM | 430 nM | 2310 nM | 4.23% | 6.82% | 41.52% | 20.54% | 41.82% | 65.39% | 16.65% | 14.07% | 0.56% | 0.58% | 42.65% | EC50 (Hepatitis C virus [19]): 380 nM; CC50 at 72 h [20]: > 44400 nM; EC50 (Hepatitis C virus [21]): 290 nM; IC50 (CCRF-CEM [22]): 180 nM; IC50 (K562): 320 nM; IC50 (HL-60): 700 nM; IC50 (HepG2): 2410 nM; Activity (CCRF-CEM [16]): 52.74%; Activity (CCRF-CEM [17]): 25.36%; Activity (CCRF-CEM [18]): 4.3%; Activity (Adenosine kinase [23]): 35%; IC50 (Adenosine kinase [24]): > 10000 nM; Activity (Influenza A virus): inactive; Activity (Human orthopneumovirus): inactive; Activity (Coxsackievirus B3): inactive; Activity (Human alphaherpesvirus 1): inactive; Activity (dengue virus type 2): inactive
3 | COc1ncnc2c1c1c(ccn1C)n2[C@@H]1O[C@H](CO)[C@@H](O)[C@H]1O | 4500 nM | 50000 nM | > 50000 nM | > 50000 nM | 360 nM | 620 nM | > 50000 nM | 1300 nM | 1530 nM | 3.68% | 13.86% | 37.73% | 47.62% | 45.08% | 36.98% | 17.2% | 15.4% | 1.48% | 1.5% | 31.44% | EC50 (Hepatitis C virus [19]): 90 nM; CC50 at 72 h [20]: > 44400 nM; EC50 (Hepatitis C virus [21]): 280 nM; IC50 (CCRF-CEM [22]): 440 nM; IC50 (K562): 510 nM; IC50 (HL-60): 1440 nM; IC50 (HepG2): 2590 nM; Activity (CCRF-CEM [16]): 12.29%; Activity (CCRF-CEM [17]): 31.19%; Activity (CCRF-CEM [18]): 28.3%; Activity (Adenosine kinase [23]): 47%; IC50 (Adenosine kinase [24]): > 10000 nM; Activity (Influenza A virus): inactive; Activity (Human orthopneumovirus): inactive; Activity (Coxsackievirus B3): inactive; Activity (Human alphaherpesvirus 1): inactive; Activity (dengue virus type 2): inactive
